High-throughput results: PubChem, several laboratories
HIF activator = HIF pathway transcriptional activation. U2OS HRE-luciferase reporter, luminescence; normalized: DMSO 0%, desferrioxamine 100%. activation, % at 7.5 µM (by protocol). 300,000 tested, 0.32% active. AID 1910;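 active = mean activation of at least 10% of the iron chelator positive control signal, with at least half of replicates also reaching 10%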
proCasp7 act = counter-screen for procaspase-3 activators: activators of human procaspase-7; 330,000 tested, 0.093% active; recombinant procaspase-7, Ac-DEVD-pNA absorbance 405 nm; D23A/D198A/D206A triple mutant, cannot self-cleave; scale: DMSO 0, 5 µM enzyme 100; activation, % at 8.5 µM; P55210;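 active = percent activation above the screen-wide mean plus 3 SD, cut at about 25% in these data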
Target sequence (P55210 whole entry D23A/D198A/D206A): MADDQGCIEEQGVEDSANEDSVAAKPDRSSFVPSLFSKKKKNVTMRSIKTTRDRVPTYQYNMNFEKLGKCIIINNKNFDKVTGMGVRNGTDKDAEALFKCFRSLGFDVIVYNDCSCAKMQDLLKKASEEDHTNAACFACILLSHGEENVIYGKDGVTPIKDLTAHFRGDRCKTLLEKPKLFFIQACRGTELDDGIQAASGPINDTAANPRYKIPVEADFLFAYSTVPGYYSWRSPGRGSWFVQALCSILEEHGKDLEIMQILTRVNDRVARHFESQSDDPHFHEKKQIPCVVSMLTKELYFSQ
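Assay system: Uncleavable procaspase-7 mutant enzyme | Input: 2 µM procaspase-7 mutant as dispensed | Timing: 1 h compound preincubation, 2 h substrate cleavage, 25 °C | Repeats: One well per compound | Control set: DMSO wells as 0%, DMSO with 5 µM added PC-7 as 100% | Technique: Epi-absorbance of released pNA at 405 nm, two timepoints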
GAA850 FXN act = frataxin GAA850 promoter activation. HEK293 lucGAA850 FXN promoter luciferase reporter, 24 h; percent of 10 µM SAHA response. activation, % at 6 µM. 360,000 tested, 0.56% active. AID 540364;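 active = activation above the average of all compounds screened plus 3 SD, cutoff fixed separately per campaign, cut at about 7.5% in these data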;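 note: 0% = DMSO wells and 100% = 10 µM SAHA wells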
Calb FLC = affects C. albicans growth with fluconazole | 300,000 tested, 0.57% active | growth inhibition, % (concentration not given with the values) | C. albicans CaCi-2 (fluconazole-resistant clinical isolate) + fluconazole, Alamar Blue growth, 48 h | AID 1979;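 active = growth inhibition above about 58% in most replicates, limit read from the data, passing the limit was not always enough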;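 note: all wells also contain fluconazole at 8 µg/ml as a sub-toxic cotreatment; 0% = median of DMSO wells and 100% = median of geldanamycin control wells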
Neddyl block = blocks human cullin neddylation | P61081+Q13564 | TR-FRET cullin neddylation, biochemical | inhibition, % at 25 µM | 360,000 tested, 0.58% active; in the data active = inhibition above about 36%
proCasp3 act = activators of human procaspase-3 | recombinant procaspase-3 D3A, Ac-DEVD-pNA absorbance 405 nm | activation, % at 8.5 µM | 330,000 tested, 0.11% active | AID 463141;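 active = activation above the mean of all tested compounds plus 3 SD, cut at about 21% in these data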;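 note: 0% = DMSO alone and 100% = DMSO wells spiked with extra 5 µM PC-3 D3A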
Target sequence (P42574 whole entry D9A/D28A/D175A): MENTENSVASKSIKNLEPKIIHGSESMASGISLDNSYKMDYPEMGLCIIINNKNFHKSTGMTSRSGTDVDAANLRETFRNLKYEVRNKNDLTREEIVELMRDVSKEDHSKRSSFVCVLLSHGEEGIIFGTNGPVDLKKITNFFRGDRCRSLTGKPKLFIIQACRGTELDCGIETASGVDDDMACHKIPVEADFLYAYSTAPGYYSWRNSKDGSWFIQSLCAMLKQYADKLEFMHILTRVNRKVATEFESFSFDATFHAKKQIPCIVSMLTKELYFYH
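System: Procaspase-3 D3A mutant. Medium: Zinc-free 300 mM NaCl, 50 mM HEPES, 0.01% Triton X-100. Schedule: 1 h preincubation plus 2 h reaction at 25 °C. Measured by: 405 nm absorbance of p-nitroaniline, reads at 0 and 120 min. Read-out: percent activation relative to control range.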
* hit, by the source's call. The list is not random: actives were taken first. Their share in the collection is about 1.9%.

Results for CCc1ccc2c(c1)C(=O)c1ccccc1C2=O ?
HIF activator: 2.9; proCasp7 act: 9.3; GAA850 FXN act: 7.5; Calb FLC: -19.4; Neddyl block: -65.7; proCasp3 act: -3.4

What do the screens show for `CCC(C)n1cnc2c(c1=O)c1nc3ccccc3nc1n2Cc1ccc(OC)cc1` (stereo not drawn)?
HIF activator: -0.5; proCasp7 act: -2.5; GAA850 FXN act: 0.4; Calb FLC: 98.0*; Neddyl block: -5.4; proCasp3 act: 3.0

How did Cc1ccc(S(=O)(=O)NN=C(c2ccccc2)c2cccs2)cc1 do in these assays?
GAA850 FXN act: -1.9; Neddyl block: -2.4

Results for COc1ccc(-n2c(-c3ccc(Cl)cc3)c[n+]3c2CCc2ccccc2-3)cc1 ?
HIF activator: 1.0; proCasp7 act: 10.9; GAA850 FXN act: -3.0; Calb FLC: 107.7*; Neddyl block: 22.9; proCasp3 act: 5.6

Results for Cc1ccc(NCc2ccc(O)c3ncccc23)cc1 ?
HIF activator: -0.2; proCasp7 act: -27.2; GAA850 FXN act: 3.0; Calb FLC: 64.2*; Neddyl block: 8.9; proCasp3 act: -13.4

What do the screens show for `COc1cccc(/C=C2/NC(=O)N(CC(=O)Nc3ccc(C)cc3)C2=O)c1OCc1cccc(C(=O)O)c1`?
HIF activator: -0.3; proCasp7 act: -6.8; GAA850 FXN act: -1.4; Calb FLC: -34.8; Neddyl block: 49.9*; proCasp3 act: 1.9

Results for Cc1nc(SCC(=O)NC2CC2)c2c(C)c(C)sc2n1 ?
HIF activator: -0.2; proCasp7 act: 6.9; GAA850 FXN act: -0.5; Calb FLC: -2.4; Neddyl block: -2.4; proCasp3 act: 29.8*

Results for CCc1ccc2oc(-c3ccc(OC)cc3)cc(=Nc3c(C)n(C)n(-c4ccccc4)c3=O)c2c1 ?
HIF activator: -2.4; proCasp7 act: -57.0; GAA850 FXN act: -0.1; Calb FLC: 71.3*; Neddyl block: 44.9*; proCasp3 act: -11.3

How did Cc1ccc(-c2cc(-c3ccc(C)cc3O)[nH]n2)cc1 do in these assays?
HIF activator: 3.2; proCasp7 act: 2.7; GAA850 FXN act: 2.1; Calb FLC: -1.5; Neddyl block: 1.8; proCasp3 act: 9.6

Results for Cn1c(SC2=CS(=O)(=O)c3ccccc32)nc2ccccc21 ?
HIF activator: 6.9; proCasp7 act: -10.9; GAA850 FXN act: -10.3; Calb FLC: 91.6*; Neddyl block: -0.7; proCasp3 act: -4.3

Results for C/C(=N\Nc1ncc(Cl)cc1Cl)c1ccccn1 ?
HIF activator: -2.5; GAA850 FXN act: -8.5; Calb FLC: 98.4*; Neddyl block: -33.6

What do the screens show for `O=C(c1ccc(-c2nnc(-c3ccccc3)o2)cc1)N1CCCCCC1`?
HIF activator: 40.4*; proCasp7 act: -7.3; GAA850 FXN act: 3.8; Calb FLC: -2.2; Neddyl block: -1.9; proCasp3 act: -0.4

What do the screens show for `COc1ccc(NC(=O)C2(C)Cc3c(-c4cccc(C(F)(F)F)c4)ccnc3O2)cn1` (stereo not drawn)?
GAA850 FXN act: -3.9; Neddyl block: -0.6

How did C=C(C)CNC(=O)c1ccc2nc(Cc3ccc(OC)cc3)oc2c1 do in these assays?
HIF activator: 10.6*; proCasp7 act: 14.5; GAA850 FXN act: 5.1; Calb FLC: -1.3; Neddyl block: 1.6; proCasp3 act: 12.2

How did CCOC(=O)Cc1cc(=O)n2[nH]c(C)c(-c3ccc(OC)cc3)c2n1 do in these assays?
HIF activator: -0.5; proCasp7 act: 3.0; GAA850 FXN act: 2.1; Calb FLC: 8.0; Neddyl block: 41.7*; proCasp3 act: -3.7

How did CCOC(=O)C1=C(COC(=O)COc2cc(C)ccc2C)NC(=O)NC1C (stereo not drawn) do in these assays?
HIF activator: 0.0; proCasp7 act: 6.4; GAA850 FXN act: -0.3; Calb FLC: 4.3; Neddyl block: 6.6; proCasp3 act: -0.3

Results for CC(=O)N1C[C@@H](CO)[C@@H](N(C)C(=O)C(C)(C)C)C[C@H]1c1ccccc1 ?
Neddyl block: -2.0

Results for Cc1sc(NC(=O)c2ccco2)c(CN2CCN(c3ccc(F)cc3)CC2)c1C ?
HIF activator: 0.8; proCasp7 act: -5.5; GAA850 FXN act: -0.1; Calb FLC: -6.7; Neddyl block: 28.8; proCasp3 act: 2.8

How did Cc1ccc(NC(=O)c2ccco2)nc1 do in these assays?
GAA850 FXN act: -1.1; Neddyl block: 2.3

Results for COc1ccc(C(=O)N/N=C/c2cc(Br)ccc2O)cc1OC ?
HIF activator: 39.5*; proCasp7 act: -40.3; GAA850 FXN act: -7.8; Calb FLC: 2.0; Neddyl block: 9.2; proCasp3 act: -56.6

What do the screens show for `CCCCN(C)S(=O)(=O)c1ccc(C(=O)Nc2nnc(-c3cccs3)o2)cc1`?
HIF activator: -0.5; proCasp7 act: 0.8; Calb FLC: 84.2*; proCasp3 act: 0.3

What do the screens show for `O=C(N/N=C/c1ccccn1)c1cc(-c2ccc(Cl)cc2)nc2ccccc12`?
HIF activator: 3.4; proCasp7 act: 5.5; GAA850 FXN act: -1.9; Calb FLC: 60.8*; Neddyl block: 6.8; proCasp3 act: 4.7

How did COc1ccc(C(=O)C(CN2CCCC2)c2ccccc2)cc1 (stereo not drawn) do in these assays?
HIF activator: -1.3; proCasp7 act: 2.1; GAA850 FXN act: -6.4; Calb FLC: 79.7*; Neddyl block: -0.3; proCasp3 act: 1.1

How did O=C(c1cc2ccccc2cc1O)N1CCN(c2ccccc2O)CC1 do in these assays?
HIF activator: 0.0; proCasp7 act: 3.4; GAA850 FXN act: 0.1; Calb FLC: 76.6*; Neddyl block: 17.9; proCasp3 act: 0.0

How did COc1ccc(NC(=O)C2(C)CCN2Cc2csc3ccccc23)cc1OC (stereo not drawn) do in these assays?
GAA850 FXN act: 1.6; Neddyl block: 3.5

What do the screens show for `Fc1ccccc1CNc1ncnc2sccc12`?
HIF activator: 0.2; proCasp7 act: 1.5; GAA850 FXN act: 1.9; Calb FLC: -0.3; Neddyl block: 7.2; proCasp3 act: 0.1

What do the screens show for `CCCN1c2cccc3cccc(c23)S1(=O)=O`?
HIF activator: -0.8; proCasp7 act: -0.8; GAA850 FXN act: 2.5; Calb FLC: -25.3; Neddyl block: 47.9*; proCasp3 act: 3.2

Results for COc1ccc(CC(=O)Nc2cccc(-c3nnc(-c4ccc(C)cc4)o3)c2)cc1OC ?
HIF activator: 0.3; proCasp7 act: 11.0; GAA850 FXN act: 0.0; Calb FLC: inconclusive; Neddyl block: 16.6; proCasp3 act: -3.6
